Key:
[1] = tested on: Escherichia coli; assay: Kirby–Bauer agar disc diffusion; type: cell-based
Summary of the method: (§1)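 Kirby–Bauer disc diffusion on Mueller–Hinton agar (pH 7.2, autoclaved 121 °C for 15 min, ~4 mm deep, held 2–8 °C for 24 h). Plates spread with 24 h cultures. 6 mm discs loaded with 20 μL of 100 μM test compound. Bacteria incubated at 37 °C for 48 h; fungi at 22 °C for 7 days. Clear-zone diameter measured by ruler; % inhibition by eqn (20) against 6 mm control.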

[2] = tested on: Salmonella enteric serovar typhi; assay: Kirby–Bauer agar disc diffusion; type: cell-based
Summary of the method: as §1

[3] = tested on: Chromobacterium violaceum; assay: Kirby–Bauer agar disc diffusion; type: cell-based
Summary of the method: as §1

[4] = tested on: Pseudomonas aeruginosa; assay: Kirby–Bauer agar disc diffusion; type: cell-based
Summary of the method: as §1

[5] = tested on: Shigella flexneri; assay: Kirby–Bauer agar disc diffusion; type: cell-based
Summary of the method: as §1

[6] = tested on: Staphylococcus aureus; assay: Kirby–Bauer agar disc diffusion; type: cell-based
Summary of the method: as §1

[7] = tested on: Bacillus cereus; assay: Kirby–Bauer agar disc diffusion; type: cell-based
Summary of the method: as §1

[8] = tested on: Aspergillus niger; assay: Kirby–Bauer agar disc diffusion; type: cell-based
Summary of the method: as §1

[9] = tested on: Candida albicans; assay: Kirby–Bauer agar disc diffusion; type: cell-based
Summary of the method: as §1

[10] = tested on: Mucor indicus; assay: Kirby–Bauer agar disc diffusion; type: cell-based
Summary of the method: as §1

[11] = DPPH radical scavenging assay
Summary of the method: (§2)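 Absorbance read at 517 nm (DPPH), 230 nm (hydroxyl), 590 nm (superoxide), 546 nm (nitric oxide) and 700 nm (FRAP). FRAP measures the rise in absorbance from Fe3+→Fe2+ reduction with ferricyanide. IC50 taken from % inhibition vs concentration plots.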

[12] = Hydroxyl radical scavenging assay
Summary of the method: as §2

[13] = Superoxide scavenging assay
Summary of the method: as §2

[14] = Nitric oxide scavenging assay
Summary of the method: as §2

[15] = Ferric reducing antioxidant power
Summary of the method: as §2

[16] = tested on: human lung cancer (A549); assay: In vitro anticancer MTT assay; type: cell-based; settings: 50% cell death following 72 h exposure
Summary of the method: (§3)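 MTT viability: cells seeded at 1 × 10^5 per well and incubated 24 h at 37 °C, 5% CO2. Treated with test compound at 10–100 μg mL−1 (from DMSO). Medium removed, wells PBS-washed, RPMI-1640 plus MTT (5 mg mL−1 solution) added for 4 h at 37 °C. Formazan dissolved in DMSO, read at 570 nm. Triplicate wells; IC50 from % viability; cisplatin as reference.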

[17] = tested on: liver cancer (HepG2); assay: In vitro anticancer MTT assay; type: cell-based, human; settings: 50% cell death following 72 h exposure
Summary of the method: as §3

[18] = tested on: breast (MCF-7); assay: In vitro anticancer MTT assay; type: cell-based, human; settings: 50% cell death following 72 h exposure
Summary of the method: as §3

[19] = tested on: normal human dermal fibroblast (NHDF); assay: MTT assay on normal cells; type: cell-based; settings: normal cell line; 50% cell death following 72 h exposure
Summary of the method: as §3

`NCC[C@H](O)C(=O)N[C@@H]1C[C@H](N)[C@@H](O[C@H]2O[C@H](CN)[C@@H](O)[C@H](O)[C@H]2O)[C@H](O)[C@H]1O[C@H]1O[C@H](CO)[C@@H](O)[C@H](N)[C@H]1O` [Amikacin, amikacin] gave an inhibition% ([1]; A = (−) Escherichia coli, from zone diameter, eqn (20)) of 73%, a zone of inhibition at 100 µM ([1]; Escherichia coli, read-out: diameter of clear zone inhibition) of 22 mm and an inhibition% ([2]; B = (−)Salmonella enteric serovar typhi, eqn (20)) of 73%. The zone of inhibition at 100 µM ([2]; Salmonella, TYPHI, read-out: diameter of clear zone inhibition) was 22 mm, the inhibition% ([3]; C = (−)Chromobacterium violaceum, eqn (20)) was 75% and the zone of inhibition at 100 µM ([3]; Chromobacterium violaceum, read-out: diameter of clear zone inhibition) was 24 mm. It also gave an inhibition% ([4]; D = (−)Pseudomonas aeruginosa, eqn (20)) of 70%, a zone of inhibition at 100 µM ([4]; Pseudomonas aeruginosa, read-out: diameter of clear zone inhibition) of 20 mm and an inhibition% ([5]; E = (−)Shigella flexneri, eqn (20)) of 70%. It also gave a zone of inhibition at 100 µM ([5]; Shigella flexneri, read-out: diameter of clear zone inhibition) of 20 mm, an inhibition% ([6]; F = (+)Staphylococcus aureus, eqn (20)) of 70% and a zone of inhibition at 100 µM ([6]; Staphylococcus aureus, read-out: diameter of clear zone inhibition) of 20 mm. It also gave a zone of inhibition at 100 µM ([7]; Bacillus cereus, read-out: diameter of clear zone inhibition) of 20 mm and an inhibition% ([7]; G = (+)Bacillus cereus, eqn (20)) of 70%.

`C[C@@H]1[C@H](O)[C@@H](C)/C=C/C=C/C=C/C=C/C=C/C=C/C=C/[C@H](O[C@@H]2O[C@H](C)[C@@H](O)[C@H](N)[C@@H]2O)C[C@@H]2O[C@](O)(C[C@@H](O)C[C@@H](O)[C@H](O)CC[C@@H](O)C[C@@H](O)CC(=O)O[C@H]1C)C[C@H](O)[C@H]2C(=O)O` [Amphotericin B, amphotericin B] gave a zone of inhibition at 100 µM ([8]; Aspergillus niger, read-out: diameter of clear zone inhibition) of 15 mm, an inhibition% ([8]; H = Aspergillus niger, eqn (20)) of 60% and a zone of inhibition at 100 µM ([9]; Candida albicans, read-out: diameter of clear zone inhibition) of 17 mm. The inhibition% ([9]; I = Candida albicans, eqn (20)) was 65%, the inhibition% ([10]; J = Mucor indicus, eqn (20)) was 65% and the zone of inhibition at 100 µM ([10]; Mucor indicus, read-out: diameter of clear zone inhibition) was 17 mm.

For `O=C1O[C@H]([C@@H](O)CO)C(O)=C1O` [Ascorbic acid, ascorbic acid], the “% Inhibition, DPPH” value ([11]; 240 µM, 517 nm) was 82.75%, the IC50 ([11]; read-out: IC50, DPPH) was 80 µM and the “% Inhibition, hydroxyl radical” value ([12]; 240 µM, 230 nm) was 78.83%. The IC50 ([12]; read-out: IC50, hydroxyl radical) was 160 µM, the “% Inhibition, superoxide” value ([13]; 240 µM, 590 nm) was 84.85% and the IC50 ([13]; read-out: IC50, superoxide) was 120 µM. The “% Inhibition, nitric oxide” value ([14]; 240 µM, 546 nm) was 72.73%, the IC50 ([14]; read-out: IC50, nitric oxide) was 200 µM and the “% Inhibition, ferric reducing power” value ([15]; 240 µM, 700 nm) was 88.67%. It also gave an IC50 ([15]; read-out: IC50, ferric reducing power) of 160 µM.

With `N.N.[Cl][Pt][Cl]` [Cisplatin, cisplatin] the “IC50 A549” value [16] was 09.62 µg/mL, the “IC50 HepG2” value [17] was 06.94 µg/mL and the “IC50 MCF-7” value [18] was 06.11 µg/mL. For the same compound, the “IC50 NHDF” value [19] was 08.08 µg/mL.

Source: paper PMC9064050 (RSC Advances, 2019)
